# Test results as given in paper PMC5055850 (Bioorganic & medicinal chemistry, 2016).
# Where two headings read alike, the source gives them in different places.
# Assays:
# Type in all cases: cell-based
# [1] = system: human polymorphonuclear neutrophils (hPMN); assay: Ca2+ flux assay in human neutrophils; settings: for hPMN Efficacy: % of the response induced by 5 nM fMLF; for EC50: Homo sapiens, Polymorphonuclear neutrophil, read-out: hPMN EC50
# How it was run: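 Neutrophils from healthy donors' blood, purified by dextran sedimentation, Histopaque 1077 gradient and hypotonic red-cell lysis (>95% pure, >98% viable). Cells in HBSS− with 10 mM HEPES were loaded with Fluo-4 AM (1.25 µg/mL final) for 30 min at 37 °C, then plated at 2 × 10^5 cells/well. Fluorescence (485/538 nm) read every 5 s for 240 s at room temperature. Peak change normalized to 5 nM fMLF. EC50 from 5–6-point nonlinear regression, three experiments.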
# FPR1 = target: T1, FPR1 (Homo sapiens, UniProt P21462); assay: Ca2+ flux assay in FPR1-HL60 cells; settings: for FPR1-HL60 Efficacy: % of the response induced by 5 nM fMLF; for Emax: read-out: FPR1-HL60 Efficacy
# T1 sequence (P21462 1-350): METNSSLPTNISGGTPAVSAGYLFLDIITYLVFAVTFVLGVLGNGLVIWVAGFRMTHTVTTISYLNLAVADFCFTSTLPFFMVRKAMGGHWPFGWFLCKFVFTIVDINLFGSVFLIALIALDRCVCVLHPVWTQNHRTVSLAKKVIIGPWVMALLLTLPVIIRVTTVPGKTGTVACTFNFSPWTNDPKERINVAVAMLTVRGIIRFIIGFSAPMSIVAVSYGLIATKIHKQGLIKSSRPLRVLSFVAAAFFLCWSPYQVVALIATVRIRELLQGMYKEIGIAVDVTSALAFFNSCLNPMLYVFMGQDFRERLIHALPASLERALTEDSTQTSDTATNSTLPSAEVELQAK
# How it was run: (§1)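 FPR1-, FPR2- or FPR3-transfected HL-60 cells grown in RPMI 1640 with 10% heat-inactivated FCS, 10 mM HEPES and G418 (1 mg/mL). Cells loaded with Fluo-4 AM (1.25 µg/mL final) for 30 min at 37 °C in the dark, then 2 × 10^5 cells/well. Fluorescence (ex 485/em 538 nm) read every 5 s for 240 s at room temperature. Peak rise over baseline normalized to 5 nM fMLF (FPR1) or 5 nM WKYMVm (FPR2, FPR3). EC50 from 5–6-point nonlinear fits, three independent experiments.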
# FPR2 = target: T2, FPR2 (Homo sapiens, UniProt P25090); assay: Ca2+ flux assay in FPR2-HL60 cells; settings: for FPR2-HL60 Efficacy: % of the response induced by 5 nM WKYMVm; for Emax: read-out: FPR2-HL60 Efficacy
# T2 sequence (P25090 1-351): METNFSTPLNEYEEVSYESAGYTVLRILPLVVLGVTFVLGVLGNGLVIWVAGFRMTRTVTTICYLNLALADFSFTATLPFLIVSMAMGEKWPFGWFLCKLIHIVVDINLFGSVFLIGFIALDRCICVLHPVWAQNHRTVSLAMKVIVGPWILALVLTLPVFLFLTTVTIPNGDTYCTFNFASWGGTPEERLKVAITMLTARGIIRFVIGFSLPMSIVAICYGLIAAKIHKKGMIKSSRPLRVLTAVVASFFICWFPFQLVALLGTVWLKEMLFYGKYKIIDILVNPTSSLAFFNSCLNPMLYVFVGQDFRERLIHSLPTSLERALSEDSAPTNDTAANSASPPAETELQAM
# How it was run: as §1
# [2] = system: mouse polymorphonuclear neutrophils (mPMN); assay: Ca2+ flux assay in mouse neutrophils; settings: for mPMN Efficacy: % of the response induced by 5 nM WKYMVm; for EC50: Mus musculus, Polymorphonuclear neutrophil, read-out: mPMN EC50
# How it was run: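 Neutrophils taken from BALB/c mouse tibia and femur bone marrow. Isolated on a 45/50/55/62/81% Percoll gradient (1600g, 30 min, 10 °C), then Histopaque 1119 to remove red cells, and kept in HBSS−. Ca2+ fluorescence (485/538 nm) monitored every 5 s for 240 s at room temperature after compound addition. Maximal change over baseline normalized to 5 nM WKYMVm. EC50 from 5–6-point nonlinear regression, three independent experiments.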
# FPR3 = target: T3, FPR3 (Homo sapiens, UniProt P25089); assay: Ca2+ flux assay in FPR3-HL60 cells
# T3 sequence (P25089 1-353): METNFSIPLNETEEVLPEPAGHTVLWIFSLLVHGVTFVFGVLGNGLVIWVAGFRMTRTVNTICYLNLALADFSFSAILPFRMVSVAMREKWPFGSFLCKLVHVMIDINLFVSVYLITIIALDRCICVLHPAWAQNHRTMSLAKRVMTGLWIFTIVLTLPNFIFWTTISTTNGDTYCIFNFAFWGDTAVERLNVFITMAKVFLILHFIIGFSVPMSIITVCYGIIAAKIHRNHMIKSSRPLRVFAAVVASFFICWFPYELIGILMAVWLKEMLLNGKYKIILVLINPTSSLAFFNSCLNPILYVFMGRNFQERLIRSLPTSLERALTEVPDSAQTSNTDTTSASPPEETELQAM
# How it was run: as §1
# [3] = read-out: FPR1-HL60 EC50, Ca2+ flux, HL-60 cells transfected with FPR1
# [4] = read-out: FPR2-HL60 EC50, Ca2+ flux, HL-60 cells transfected with FPR2
# [5] = FPR2-HL60 EC50, Ca2+ flux, HL-60 cells transfected with FPR2
SMILES,hPMN Efficacy [1] [%],FPR1-HL60 Efficacy (FPR1) [%],EC50 (FPR1; [3]) [nM],FPR2-HL60 Efficacy (FPR2) [%],EC50 (FPR2; [4]) [µM],EC50 [1] [µM],EC50 (FPR1) [nM],Emax (FPR1) [%],EC50 (FPR2; [5]) [µM],Emax (FPR2) [%],mPMN Efficacy [2] [%],EC50 [2] [µM],EC50 (FPR3) [nM],FPR3-HL60 Efficacy (FPR3; % of the response induced by 5 nM WKYMVm) [%],"FPR2-HL60 EC50 (FPR2; Ca2+ flux, HL-60 cells transfected with FPR2)"
"COc1cccc(Nc2c(C(=O)C3CCCCC3)c(C)nn(CC(=O)Nc3ccc(Br)cc3)c2=O)c1 [Compound 8f, N-(4-Bromophenyl)-2-[4-cyclohexanecarbonyl-5-(3-methoxyphenylamino)-3-methyl-6-oxopyridazin-1(6)-yl]acetamide]",120,110,10000 ± 3200,115,8.7 ± 0.47,–,–,–,–,–,–,–,–,–,–
"CCCC(=O)c1c(C)nn(CC(=O)Nc2ccc(Br)cc2)c(=O)c1Nc1cccc(OC)c1 [Compound 8c, N-(4-Bromophenyl)-2-[4-butyryl-5-(3-methoxyphenylamino)-3-methyl-6-oxopyridazin-1(6H)-yl]acetamide]",–,–,–,–,–,24 ± 4.2,11800 ± 3500,70,8.1 ± 2.1,90,–,–,–,–,–
"COC(=O)c1c(C)nn(CC(=O)Nc2ccc(Br)cc2)c(=O)c1Nc1cccc(OC)c1 [Compound 19a, Methyl 1-[(4-bromophenylcarbamoyl)methyl]-5-(3-methoxyphenylamino)-1,6-dihydro-3-methyl-6-oxopyridazine-4-carboxylate]",–,–,–,–,–,22.1 ± 5.3,4400 ± 600,25,2.3 ± 0.49,60,–,–,–,–,–
"COc1cccc(Nc2c(C(=O)C3CCCC3)c(C)nn(CC(=O)Nc3ccc(Br)cc3)c2=O)c1 [Compound 8e, N-(4-Bromophenyl)-2-[4–cyclopentanecarbonyl-5-(3-methoxyphenylamino)-3-methyl-6-oxopyridazin-1(6H)-yl]acetamide]",–,–,–,–,–,1.7 ± 0.4,1600 ± 400,110,10.5 ± 2.1,60,120,15.9 ± 4.9,–,–,–
"CCCCc1c(C)nn(CC(=O)Nc2ccc(Br)cc2)c(=O)c1Nc1cccc(OC)c1 [Compound 13c, N-(4-Bromophenyl)-2-[4-butyl-5-(3-methoxyphenylamino)-3-methyl-6-oxopyridazin-1(6H)-yl]acetamide]",–,–,–,–,–,1.4 ± 0.8,3600 ± 1100,65,4.5 ± 1.3,30,–,–,–,–,–
"Cc1nn(CC(=O)Nc2ccc(Br)cc2)c(=O)c(N)c1-c1ccn(C)n1 [Compound 26, 2-[5-Amino-3-methyl-4-(1-methyl-1H-pyrazol-3-yl)-6-oxopyridazin-1(6H)-yl]-N-(4-bromophenyl)acetamide]",–,–,–,–,–,3.5 ± 0.32,2900 ± 140,75,1.9 ± 0.71,40,45,5.6 ± 2.4,–,–,–
"CCc1c(C)nn(CC(=O)Nc2ccc(Br)cc2)c(=O)c1Nc1cccc(OC)c1 [Compound 13a, N-(4-Bromophenyl)-2-[4-ethyl-5-(3-methoxyphenylamino)-3-methyl-6-oxopyridazin-1(6H)-yl]acetamide]",–,–,–,–,–,0.34 ± 0.11,180 ± 4,185,0.061 ± 0.022,35,–,–,460 ± 14,35,–
"COc1cccc(Nc2cc(C)cn(CC(=O)Nc3ccc(Br)cc3)c2=O)c1 [Compound 29b, N-(4-Bromophenyl)-2-[3-(3-methoxyphenylamino)-5-methyl-2-oxopyridin-1(2H)-yl]acetamide]",–,–,–,–,–,4.31 ± 0.4,2500 ± 700,110,8.1 ± 1.7,75,–,–,–,–,–
"CCCc1c(C)nn(CC(=O)Nc2ccc(Br)cc2)c(=O)c1Nc1cccc(OC)c1 [Compound 13b, N-(4-Bromophenyl)-2-[5-(3-methoxyphenylamino)-3-methyl-6-oxo-4-propylpyridazin-1(6H)-yl]acetamide]",–,–,–,–,–,–,–,–,–,–,–,–,–,–,completely devoid of activity
"CCCCC(=O)c1c(C)nn(CC(=O)Nc2ccc(Br)cc2)c(=O)c1Nc1cccc(OC)c1 [Compound 8d, N-(4-Bromophenyl)-2-[5–(3-methoxyphenylamino)-3-methyl-6-oxo-4-pentanoylpyridazin-1(6H)-yl]acetamide]",–,–,–,–,–,8 ± 2.6,15600 ± 2600,45,–,–,105,24.1 ± 6.1,–,–,–
"CCOC(=O)c1c(C)nn(CC(=O)Nc2ccc(Br)cc2)c(=O)c1Nc1cccc(OC)c1 [Compound 19b, Ethyl 1-[(4-bromophenylcarbamoyl)methyl]-5-(3-methoxyphenylamino)-1,6-dihydro-3-methyl-6-oxopyridazine-4-carboxylate]",–,–,–,–,–,6.1 ± 1.7,2500 ± 700,90,1.9 ± 0.03,110,–,–,–,–,–
"CCC(=O)c1c(C)nn(CC(=O)Nc2ccc(Br)cc2)c(=O)c1Nc1cccc(OC)c1 [Compound 8b, N-(4-Bromophenyl)-2-[5-(3-methoxyphenylamino)-3-methyl-6-oxo-4-propionylpyridazin-1(6H)-yl]acetamide]",–,–,–,–,–,5.5 ± 1.6,2700 ± 800,130,0.78 ± 0.1,190,75,8.4 ± 2.6,–,–,–
"Cc1nn(CC(=O)Nc2ccc(Br)cc2)c(=O)c(N)c1-c1cc[nH]n1 [Compound 25, 2-[5-Amino-3-methyl-6-oxo-4-(1H-pyrazol-3-yl)-6H-pyridazin-1-yl]-N-(4-bromo--phenyl)acetamide]",140,135,8400 ± 1500,60,13.5 ± 1.8,–,–,–,–,–,–,–,–,–,–
"COc1cccc(Nc2cc(C)nn(CC(=O)Nc3ccc(Br)cc3)c2=O)c1 [Compound 29a, N-(4-Bromophenyl)-2-[5-(3-methoxyphenylamino)-3-methyl-6-oxopyridazin-1(6H)-yl]-acetamide]",–,–,–,–,–,0.56 ± 0.12,240 ± 90,120,9.6 ± 2,65,–,–,–,–,–
"CCCCCc1c(C)nn(CC(=O)Nc2ccc(Br)cc2)c(=O)c1Nc1cccc(OC)c1 [Compound 13d, N-(4-Bromophenyl)-2-[5-(3-methoxyphenylamino)-3-methyl-6-oxo-4-pentyldazin-1(6H)-yl]acetamide]",55,95,1400 ± 340,115,0.19 ± 0.018,–,–,–,–,–,–,–,–,–,–
